In ChEMBL document CHEMBL1154792, “chi-Conopeptide pharmacophore development: toward a novel class of norepinephrine transporter inhibitor (Xen2174) for pain” (J Med Chem, 2009):
Activity calls are given as the source filed them. No cut-off for these calls is given here. Where a SMILES comes first, the peptide text is derived from it. Bridges are numbered along the chain shown (N, C = ends). [ ]: non-standard residue; d: D form. Pro(3S-OH) = O=C(O)[C@H]1NCC[C@@H]1O; Cha = N[C@@H](CC1CCCCC1)C(=O)O; pGlu = O=C1CC[C@@H](C(=O)O)N1

target: Sodium-dependent noradrenaline transporter (Homo sapiens, UniProt P23975); assay: Displacement of [3H]nisoxetine from human NET expressed in COS7 cells; type: cell-based; settings: COS-7
Outline: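 Membranes from COS-7 cells transfected with human NET were incubated with [3H]nisoxetine (4.3 nM) with or without peptide (1 nM to 100 μM, triplicate) for 1 h at RT. Filter-retained radioactivity was counted by liquid scintillation, and values are given as pIC50. Data are means of 2–5 experiments in triplicate; peptide concentration was set by calibrated HPLC at 214 nm.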

Sequence of Sodium-dependent noradrenaline transporter (P23975 whole entry): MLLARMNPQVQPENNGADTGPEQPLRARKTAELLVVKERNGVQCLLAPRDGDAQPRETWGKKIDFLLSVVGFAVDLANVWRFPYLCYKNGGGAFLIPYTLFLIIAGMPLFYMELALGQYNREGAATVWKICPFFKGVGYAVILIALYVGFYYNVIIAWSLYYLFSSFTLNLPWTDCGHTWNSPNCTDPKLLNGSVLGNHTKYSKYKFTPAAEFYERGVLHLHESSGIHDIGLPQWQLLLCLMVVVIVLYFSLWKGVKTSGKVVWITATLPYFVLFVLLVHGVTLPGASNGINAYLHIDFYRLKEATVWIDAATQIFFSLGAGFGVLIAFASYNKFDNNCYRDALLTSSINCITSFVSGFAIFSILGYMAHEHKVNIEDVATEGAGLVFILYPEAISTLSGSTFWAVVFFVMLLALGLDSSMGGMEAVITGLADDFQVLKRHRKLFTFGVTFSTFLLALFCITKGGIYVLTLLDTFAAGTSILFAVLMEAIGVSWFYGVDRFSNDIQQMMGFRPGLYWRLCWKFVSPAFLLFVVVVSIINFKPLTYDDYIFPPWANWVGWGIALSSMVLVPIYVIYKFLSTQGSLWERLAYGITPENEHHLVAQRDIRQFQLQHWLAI

Row | SMILES | Activity
1 | COc1ccc(C[C@@H]2NC(=O)CNC(=O)[C@@H]3CSSC[C@H](NC(=O)[C@H](CC(C)C)NC(=O)[C@H](CCCCN)NC2=O)C(=O)N[C@@H](Cc2cnc[nH]2)C(=O)N2CC[C@H](O)[C@H]2C(=O)N[C@H](C(=O)O)CSSC[C@H](NC(=O)[C@@H](NC(=O)CNC(=O)[C@@H]2CCC(=O)N2)C(C)C)C(=O)N3)cc1 | Active
2 | CCCC[C@@H]1NC(=O)[C@H](CCCCN)NC(=O)[C@H](Cc2ccc(O)cc2)NC(=O)CNC(=O)[C@@H]2CSSC[C@H](NC1=O)C(=O)N[C@@H](Cc1cnc[nH]1)C(=O)N1CC[C@H](O)[C@H]1C(=O)N[C@H](C(=O)O)CSSC[C@H](NC(=O)[C@@H](NC(=O)CNC(=O)[C@@H]1CCC(=O)N1)C(C)C)C(=O)N2 | Active
3 | CC(C)C[C@@H]1NC(=O)[C@H](CCCCN)NC(=O)[C@@H](Cc2ccc(O)cc2)NC(=O)CNC(=O)[C@@H]2CSSC[C@H](NC1=O)C(=O)N[C@@H](Cc1cnc[nH]1)C(=O)N1CC[C@H](O)[C@H]1C(=O)N[C@H](C(=O)O)CSSC[C@H](NC(=O)[C@@H](NC(=O)CNC(=O)[C@@H]1CCC(=O)N1)C(C)C)C(=O)N2 | inactive
4 | CC(C)C[C@@H]1NC(=O)[C@H](CCCCN)NC(=O)[C@H](Cc2c[nH]c3ccccc23)NC(=O)CNC(=O)[C@@H]2CSSC[C@H](NC1=O)C(=O)N[C@@H](Cc1cnc[nH]1)C(=O)N1CC[C@H](O)[C@H]1C(=O)N[C@H](C(=O)O)CSSC[C@H](NC(=O)[C@@H](NC(=O)CNC(=O)[C@@H]1CCC(=O)N1)C(C)C)C(=O)N2 | inactive
5 | CC[C@H](C)[C@@H]1NC(=O)CNC(=O)[C@@H]2CSSC[C@H](NC(=O)[C@H](CC(C)C)NC(=O)[C@H](CCCCN)NC1=O)C(=O)N[C@@H](Cc1cnc[nH]1)C(=O)N1CC[C@H](O)[C@H]1C(=O)N[C@H](C(=O)O)CSSC[C@H](NC(=O)[C@@H](NC(=O)CNC(=O)[C@@H]1CCC(=O)N1)C(C)C)C(=O)N2 | inactive
6 | CC(C)C[C@H]1CC(=O)N[C@H]2CSSC[C@H](NC(=O)[C@@H](NC(=O)[C@@H](NC(=O)CNC(=O)[C@@H]3CCC(=O)N3)C(C)C)CSSC[C@@H](C(=O)O)NC(=O)[C@@H]3[C@@H](O)CCN3C(=O)[C@H](Cc3cnc[nH]3)NC2=O)C(=O)NCC(=O)N[C@@H](Cc2ccc(O)cc2)C(=O)N[C@@H](CCCCN)C(=O)N1 | Active
7 | CC(C)[C@H](NC(=O)CNC(=O)[C@@H]1CCC(=O)N1)C(=O)N[C@H]1CSSC[C@@H](C(=O)O)NC(=O)[C@@H]2[C@@H](O)CCN2C(=O)[C@H](Cc2cnc[nH]2)NC(=O)[C@@H]2CSSC[C@H](NC1=O)C(=O)NCC(=O)N[C@@H](Cc1ccc(O)cc1)C(=O)N[C@@H](CCCCN)C(=O)N[C@@H](C(C)C)C(=O)N2 ([pGlu]GVCCGYKVCH[Pro(3S-OH)]C-OH; disulfide 4-13, 5-10) | inactive
8 | COc1ccc(C[C@@H]2NC(=O)CNC(=O)[C@@H]3CSSC[C@H](NC(=O)[C@H](CC(C)C)NC(=O)[C@H](CCCCN)NC2=O)C(=O)N[C@@H](Cc2cnc[nH]2)C(=O)N2CC[C@H](O)[C@H]2C(=O)N[C@H](C(=O)O)CSSC[C@H](NC(=O)[C@@H](NC(=O)CNC(=O)[C@@H]2CCC(=O)N2)C(C)C)C(=O)N3)c(OC)c1 | inactive
9 | CC(C)C[C@@H]1NC(=O)[C@H](CCCCN)NC(=O)[C@H](Cc2ccc(O)cc2)NC(=O)CNC(=O)[C@@H]2CSSC[C@H](NC1=O)C(=O)N[C@@H](Cc1ccco1)C(=O)N1CC[C@H](O)[C@H]1C(=O)N[C@H](C(=O)O)CSSC[C@H](NC(=O)[C@@H](NC(=O)CNC(=O)[C@@H]1CCC(=O)N1)C(C)C)C(=O)N2 | Active
10 | CC(C)C[C@@H]1NC(=O)[C@H](CCCCN)NC(=O)[C@H](CCCCN)NC(=O)CNC(=O)[C@@H]2CSSC[C@H](NC1=O)C(=O)N[C@@H](Cc1cnc[nH]1)C(=O)N1CC[C@H](O)[C@H]1C(=O)N[C@H](C(=O)O)CSSC[C@H](NC(=O)[C@@H](NC(=O)CNC(=O)[C@@H]1CCC(=O)N1)C(C)C)C(=O)N2 ([pGlu]GVCCGKKLCH[Pro(3S-OH)]C-OH; disulfide 4-13, 5-10) | inactive
11 | CC(C)C[C@@H]1NC(=O)[C@H](CCCCN)NC(=O)[C@H](C(c2ccccc2)c2ccccc2)NC(=O)CNC(=O)[C@@H]2CSSC[C@H](NC1=O)C(=O)N[C@@H](Cc1cnc[nH]1)C(=O)N1CC[C@H](O)[C@H]1C(=O)N[C@H](C(=O)O)CSSC[C@H](NC(=O)[C@@H](NC(=O)CNC(=O)[C@@H]1CCC(=O)N1)C(C)C)C(=O)N2 | inactive
12 | CC(C)C[C@@H]1NC(=O)[C@H](CCCCN)NC(=O)[C@H](CO)NC(=O)CNC(=O)[C@@H]2CSSC[C@H](NC1=O)C(=O)N[C@@H](Cc1cnc[nH]1)C(=O)N1CC[C@H](O)[C@H]1C(=O)N[C@H](C(=O)O)CSSC[C@H](NC(=O)[C@@H](NC(=O)CNC(=O)[C@@H]1CCC(=O)N1)C(C)C)C(=O)N2 ([pGlu]GVCCGSKLCH[Pro(3S-OH)]C-OH; disulfide 4-13, 5-10) | inactive
13 | COc1ccc(C[C@@H]2NC(=O)CNC(=O)[C@@H]3CSSC[C@H](NC(=O)[C@H](CC(C)C)NC(=O)[C@H](CCCCN)NC(=O)[C@H](Cc4ccc(O)cc4)NC2=O)C(=O)N[C@@H](Cc2c[nH]c4ccccc24)C(=O)N2CC[C@H](O)[C@H]2C(=O)N[C@H](C(=O)O)CSSC[C@H](NC(=O)[C@@H](NC(=O)CNC(=O)[C@@H]2CCC(=O)N2)C(C)C)C(=O)N3)cc1 ([pGlu]GVCCGY(Me)YKLCW[Pro(3S-OH)]C-OH; disulfide 4-14, 5-11) | Active
14 | CC(C)C[C@@H]1NC(=O)[C@H](CCCCN)NC(=O)[C@H](Cc2ccc(O)cc2)NC(=O)CNC(=O)[C@@H]2CSSC[C@H](NC1=O)C(=O)N[C@@H](Cc1cccnc1)C(=O)N1CC[C@H](O)[C@H]1C(=O)N[C@H](C(=O)O)CSSC[C@H](NC(=O)[C@@H](NC(=O)CNC(=O)[C@@H]1CCC(=O)N1)C(C)C)C(=O)N2 | Active
15 | COc1ccc(C[C@@H]2NC(=O)CNC(=O)[C@@H]3CSSC[C@H](NC(=O)[C@H](CC4CCCCC4)NC(=O)[C@H](CCCCN)NC(=O)[C@H](Cc4ccc(O)cc4)NC2=O)C(=O)N[C@@H](Cc2c[nH]c4ccccc24)C(=O)N2CC[C@H](O)[C@H]2C(=O)N[C@H](C(=O)O)CSSC[C@H](NC(=O)[C@@H](NC(=O)CNC(=O)[C@@H]2CCC(=O)N2)C(C)C)C(=O)N3)cc1 ([pGlu]GVCCGY(Me)YK[Cha]CW[Pro(3S-OH)]C-OH; disulfide 4-14, 5-11) | Active
16 | CC(C)C[C@@H]1NC(=O)[C@H](CCCCN)NC(=O)[C@H](CCCNC(=N)N)NC(=O)CNC(=O)[C@@H]2CSSC[C@H](NC1=O)C(=O)N[C@@H](Cc1cnc[nH]1)C(=O)N1CC[C@H](O)[C@H]1C(=O)N[C@H](C(=O)O)CSSC[C@H](NC(=O)[C@@H](NC(=O)CNC(=O)[C@@H]1CCC(=O)N1)C(C)C)C(=O)N2 ([pGlu]GVCCGRKLCH[Pro(3S-OH)]C-OH; disulfide 4-13, 5-10) | inactive
17 | CC(C)C[C@@H]1NC(=O)[C@H](CCCCN)NC(=O)[C@H](Cc2ccc(O)cc2)NC(=O)CNC(=O)[C@@H]2CSSC[C@H](NC1=O)C(=O)N[C@@H](Cc1cnc[nH]1)C(=O)N1CC[C@H](O)[C@H]1C(=O)N[C@@H](C(=O)O)CSSC[C@H](NC(=O)[C@@H](NC(=O)CNC(=O)[C@@H]1CCC(=O)N1)C(C)C)C(=O)N2 | inactive
18 | CC(C)[C@H](NC(=O)CNC(=O)[C@@H]1CCC(=O)N1)C(=O)N[C@H]1CSSC[C@@H](C(=O)O)NC(=O)[C@@H]2[C@@H](O)CCN2C(=O)[C@H](Cc2cnc[nH]2)NC(=O)[C@@H]2CSSC[C@H](NC1=O)C(=O)NCC(=O)N[C@@H](Cc1ccc(O)cc1)C(=O)N[C@@H](CCCCN)C(=O)N[C@@H](C1CCCCC1)C(=O)N2 | Active
19 | CC(C)C[C@@H]1NC(=O)[C@H](CCCCN)NC(=O)[C@H](CCC(=O)O)NC(=O)CNC(=O)[C@@H]2CSSC[C@H](NC1=O)C(=O)N[C@@H](Cc1cnc[nH]1)C(=O)N1CC[C@H](O)[C@H]1C(=O)N[C@H](C(=O)O)CSSC[C@H](NC(=O)[C@@H](NC(=O)CNC(=O)[C@@H]1CCC(=O)N1)C(C)C)C(=O)N2 | inactive
20 | CC(C)C[C@@H]1NC(=O)[C@H](CCCCN)NC(=O)[C@H](Cc2ccc(O)cc2)NC(=O)CNC(=O)[C@@H]2CSSC[C@H](NC1=O)C(=O)N[C@@H](Cc1ccccc1)C(=O)N1CC[C@H](O)[C@H]1C(=O)N[C@H](C(=O)O)CSSC[C@H](NC(=O)[C@@H](NC(=O)CNC(=O)[C@@H]1CCC(=O)N1)C(C)C)C(=O)N2 ([pGlu]GVCCGYKLCF[Pro(3S-OH)]C-OH; disulfide 4-13, 5-10) | Active
21 | CC(C)C[C@@H]1NC(=O)[C@H](CCCCN)NC(=O)[C@H](CC2CCCCC2)NC(=O)CNC(=O)[C@@H]2CSSC[C@H](NC1=O)C(=O)N[C@@H](Cc1cnc[nH]1)C(=O)N1CC[C@H](O)[C@H]1C(=O)N[C@H](C(=O)O)CSSC[C@H](NC(=O)[C@@H](NC(=O)CNC(=O)[C@@H]1CCC(=O)N1)C(C)C)C(=O)N2 | inactive
22 | CC(C)C[C@@H]1NC(=O)[C@H](CCCCN)NC(=O)[C@H](Cc2ccc(O)cc2)NC(=O)CNC(=O)[C@@H]2CSSC[C@H](NC1=O)C(=O)N[C@@H](Cc1ccc(O)cc1)C(=O)N1CC[C@H](O)[C@H]1C(=O)N[C@H](C(=O)O)CSSC[C@H](NC(=O)[C@@H](NC(=O)CNC(=O)[C@@H]1CCC(=O)N1)C(C)C)C(=O)N2 ([pGlu]GVCCGYKLCY[Pro(3S-OH)]C-OH; disulfide 4-13, 5-10) | Active
23 | CC(C)C[C@@H]1NC(=O)[C@H](CCCCN)NC(=O)[C@H](Cc2ccc(O)cc2)NC(=O)CNC(=O)[C@H]2CSSC[C@@H](NC1=O)C(=O)N[C@@H](Cc1cnc[nH]1)C(=O)N1CC[C@H](O)[C@H]1C(=O)N[C@@H](C(=O)O)CSSC[C@@H](NC(=O)[C@@H](NC(=O)CNC(=O)[C@@H]1CCC(=O)N1)C(C)C)C(=O)N2 | inactive
24 | CC(C)C[C@@H]1NC(=O)[C@H](CCCCN)NC(=O)[C@H](Cc2cccs2)NC(=O)CNC(=O)[C@@H]2CSSC[C@H](NC1=O)C(=O)N[C@@H](Cc1cnc[nH]1)C(=O)N1CC[C@H](O)[C@H]1C(=O)N[C@H](C(=O)O)CSSC[C@H](NC(=O)[C@@H](NC(=O)CNC(=O)[C@@H]1CCC(=O)N1)C(C)C)C(=O)N2 | inactive
25 | CC(C)C[C@@H]1NC(=O)[C@H](CCCCN)NC(=O)[C@H](Cc2ccc(O)cc2)NC(=O)CNC(=O)[C@@H]2CSSC[C@H](NC1=O)C(=O)N[C@@H](Cc1cnc[nH]1)C(=O)N[C@H](CC(=O)O)C(=O)N[C@H](C(=O)O)CSSC[C@H](NC(=O)[C@@H](NC(=O)CNC(=O)[C@@H]1CCC(=O)N1)C(C)C)C(=O)N2 | inactive
